The results in this text go back to ChEMBL document CHEMBL1150127, “Microbial and chemical transformation studies of the bioactive marine sesquiterpenes (S)-(+)-curcuphenol and -curcudiol isolated from a deep reef collection of the Jamaican sponge Didiscus oxeata” (J Nat Prod, 2002).

As usually defined, the MIC is the least concentration at which growth counts as inhibited. Low readings indicate inhibition by little substance, high ones a need for much substance. In general, MFC refers to the smallest concentration meeting the test's criterion for killing the fungus. Read a low MFC as more potent killing. The MBC is the lowest tested concentration that kills the bacteria rather than only halting them. As usually defined, the CC50 is the concentration giving 50% cytotoxicity. Broadly, the EC50 is the concentration at which the effect is half-maximal. In general, EC90 refers to the point of the concentration-response curve where the effect stands at 90%.

Values after ≈ are worked out from the molar mass of the structure shown. Active and inactive are the calls of the source.

The test system of series [1] is Plasmodium falciparum. Nature of the series: Antimalarial activity against Plasmodium falciparum W2. The class given is functional.
Series [2] relates to Plasmodium falciparum. Nature of the series: Antimalarial activity against Plasmodium falciparum D6. The class given is functional.
For series [3], the system named is Mycobacterium tuberculosis. Description: Antituberculosis activity against Mycobacterium tuberculosis. The class given is functional, organism-based.
The next series concerns Cryptococcus neoformans. Description: Antifungal activity against Cryptococcus neoformans. Type of series: functional.
For series [4], the system named is Staphylococcus aureus. Nature of the series: Antibacterial activity against Staphylococcus aureus. Type of series: functional.
For another series, the system named is Candida albicans. Description: Antifungal activity against Candida albicans. Type of series: functional.
Series [5] relates to Staphylococcus aureus. Nature of the series: Antibacterial activity against methicillin-resistant Staphylococcus aureus. The class given is functional.
Series [6] can be described thus: Cytotoxicity against human HepG2(2.2.15) cells. Type of series: cell-based. A digest of the protocol: (§1)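 Run in cultures of 2.2.15 cells. Inhibition of HBV replication reported as EC50 and EC90, and cytotoxicity in the same cells as CC50, all in µg/mL. A selectivity index was taken from cytotoxic and antiviral concentrations.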
Another series concerns Hepatitis B virus. Description: Antiviral activity against Hepatitis B virus replication in human HepG2(2.2.15) cells. Type of series: functional, organism-based. A digest of the protocol: as §1

Regarding `CC(C)=CCC[C@H](C)c1ccc(CO)cc1O`, the minimum inhibitory concentration (MIC) was 2.9 µg/mL (≈ 12.4 µM) with Plasmodium falciparum [1] and 3.8 µg/mL (≈ 16.2 µM) with Plasmodium falciparum [2]. The outcome in series [3] was inactive. Regarding `C/C(=C\CC[C@H](C)c1ccc(CO)cc1O)CO`, the outcome in series [3] was inactive. Same read-out and setting: the value for `Cc1ccc([C@@H](C)CCCC(C)(C)O)c(O[C@H]2O[C@H](CO)[C@@H](O)[C@H](O)[C@H]2O)c1` was “inactive”. On to `Cc1ccc([C@@H](C)CCC[C@@H](C)C(=O)O)c(O)c1`, for which the result in series [3] was inactive. Still for that read-out and setting: with `CC(C)=CCC[C@H](C)c1ccc(C)c([N+](=O)[O-])c1O` the entry was “inactive”. Still for that read-out and setting: the value for `CC(C)=CCC[C@H](C)c1ccc(C)cc1OC(=O)c1ccncc1` was “inactive”; that for `Cc1ccc([C@@H](C)CCCC(C)CO)c(O)c1` (some centres not stated) was “inactive”. The same measure, in the same setting: the value for `Cc1ccc([C@@H](C)CC[C@H](O)C(C)(C)O)c(O)c1` was “inactive”; that for `Cc1ccc([C@@H](C)CCCC(C)C(=O)O)c(O)c1` (some centres not stated) was “inactive”; that for `Cc1ccc([C@@H](C)CCC[C@H](C)C(=O)O)c(O)c1` was “inactive”.

Turning to `CC(C)=CCC[C@H](C)c1ccc(C)cc1O[C@H]1O[C@H](CO)[C@@H](O)[C@H](O)[C@H]1O`, the result in [3] was inactive.

Take `CC(C)=CCC[C@H](C)c1ccc(C)cc1O`: the minimal fungicidal concentration (MFC) in the series with Cryptococcus neoformans and with Candida albicans was 12.5 µg/mL (≈ 57.3 µM) in each case. The MIC was 7.5 µg/mL (≈ 34.4 µM) with Cryptococcus neoformans; 1.8 µg/mL (≈ 8.24 µM) in the series with Plasmodium falciparum [1]; 3.6 µg/mL (≈ 16.5 µM) in the series with Plasmodium falciparum [2]; 7.5 µg/mL (≈ 34.4 µM) with Staphylococcus aureus [4]; 7.5 µg/mL (≈ 34.4 µM) in the series on Candida albicans; 7.5 µg/mL (≈ 34.4 µM) in the series on Staphylococcus aureus [5]. Also, the result in series [3] was inactive. For the same compound, the MBC in the series on Staphylococcus aureus [4] and with Staphylococcus aureus [5] was 12.5 µg/mL (≈ 57.3 µM) in each case. As for `Cc1ccc([C@@H](C)CCC(=O)C(C)(C)O)c(O)c1`, the outcome in series [3] was inactive. With `Cc1ccc([C@@H](C)CCC(=O)O)c(O)c1`, the outcome in series [3] was inactive. The same measure, in the same setting: the value for `C/C(=C\CC[C@H](C)c1ccc(C)cc1O)CO` was “inactive”. Take `CC(C)=CCC[C@H](C)c1cc([N+](=O)[O-])c(C)cc1O`: half-maximal cytotoxicity in series [6] (CC50) was put at 39 µg/mL (≈ 148 µM). The result in series [3] was inactive. Besides, in the series with Hepatitis B virus, a half-maximal effect (EC50) was put at 61 µg/mL (≈ 232 µM) and the EC90 is 203 µg/mL (≈ 771 µM). As to `Cc1ccc([C@@H](C)CC[C@@H](O)C(C)(C)O)c(O)c1`, the result in series [3] was inactive. In the case of `Cc1ccc([C@@H](C)CCCC(C)(C)O)c(OC(=O)c2ccncc2)c1`, the result in series [3] was inactive. Turning to `Cc1ccc([C@@H](C)CCC[C@@H](C)CO)c(O)c1`, the outcome in series [3] was inactive. Same read-out and setting: the value for `C/C(C=O)=C\CC[C@H](C)c1ccc(CO)cc1O` was “inactive”; that for `Cc1ccc([C@@H](C)CCC[C@H](C)CO)c(O)c1` was “inactive”; that for `Cc1ccc([C@@H](C)CCCC(C)(C)O)c(O)c1` was “inactive”.
